Test results taken from ChEMBL document CHEMBL5678806, “NMS-P937, an orally available, specific small-molecule polo-like kinase 1 inhibitor with antitumor activity in solid and hematologic malignancies” (Mol Cancer Ther, 2012).
Activity calls are given as the source filed them. The rule behind the calls is not given here.

Columns and labels:
A2780 [1] = assay: Induction of mitosis in human A2780 cells xenografted in nu/nu mouse assessed as decreased Histone H3 phosphorylation on Ser10 at 60 mg/kg, po administered for 12 to 24 hrs by immunohistochemistry analysis; format: functional, organism-based; conditions: time lower […], time upper 24.0 hrs
CAKI-1 = assay: Antiproliferative activity against human CAKI-1 cells assessed as inhibition of cell growth incubated for 72 hrs by cell-titer glo assay; format: functional, cell-based; conditions: CAKI-1, 72 h
In short: (§1)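 Cells seeded 10,000–30,000/cm² (adherent) or 100,000/mL (suspension) in medium with 10% fetal calf serum; after 24 h treated in duplicate with serial dilutions for 72 h. Viable cells read by CellTiter-Glo luminescence; IC50 from sigmoidal fit; at least two independent experiments.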

[2] = biological target: Mitogen-activated protein kinase 11 (Homo sapiens) (UniProt Q15759); assay: Inhibition of N-terminal GST fusion protein corresponding to full-length human SAPK2b expressed in E. coli assessed as residual activity at 0.1 uM relative to control
[3] = AUC in Sprague-Dawley rat at 10 mg/kg, iv by LC-MS analysis; format: ADME, organism-based; conditions: in vivo
[4] = Tmax in male cynomolgus monkey at 5 mg/kg, po by LC-MS analysis; format: ADME, organism-based, Macaca fascicularis; conditions: in vivo
SK-MEL-2 = assay: Antiproliferative activity against human SK-MEL-2 cells assessed as inhibition of cell growth incubated for 72 hrs by cell-titer glo assay; format: functional, cell-based; conditions: SK-MEL-2, 72 h
SU-DHL-6 = assay: Antiproliferative activity against human SU-DHL-6 cells assessed as inhibition of cell growth incubated for 72 hrs by cell-titer glo assay; format: functional, cell-based; conditions: SU-DHL-6, 72 h
Hs-578T = assay: Antiproliferative activity against human Hs-578T cells assessed as inhibition of cell growth incubated for 72 hrs by cell-titer glo assay; format: functional, cell-based
In short: (§2)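 Cells seeded at 10,000–30,000/cm² (adherent) or 100,000/mL (nonadherent) in medium with 10% fetal calf serum; after 24 h, treated in duplicate with serial dilutions for 72 h. Viable cell number read by CellTiter-Glo luminescence; IC50 from sigmoidal fit; at least two independent experiments.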

[5] = Antiproliferative activity against human Lovo/DX cells assessed as inhibition of cell growth incubated for 72 hrs by cell-titer glo assay; format: functional, cell-based; in short: as §2
[6] = biological target: Phosphorylase b kinase gamma catalytic chain, liver/testis isoform (Homo sapiens) (UniProt P15735); assay: Inhibition of GST-tagged recombinant human PhKgamma2 (1 to 301 residues) expressed in E. coli assessed as residual activity at 1 uM relative to control
[7] = biological target: Proto-oncogene tyrosine-protein kinase ROS (Homo sapiens, UniProt P08922); assay: Inhibition of ROS (unknown origin) in presence of [gamma-33P]ATP
786-0 = assay: Antiproliferative activity against human 786-0 cells assessed as inhibition of cell growth incubated for 72 hrs by cell-titer glo assay; format: functional, cell-based; conditions: 786-0, 72 h; in short: as §1
[8] = biological target: CDK6/cyclin D3 (Homo sapiens) (UniProt P30281+Q00534); assay: Inhibition of N-terminal His6-tagged full-length human CDK6/N-terminal GST-tagged full-length human cyclinD3 expressed in Sf21 cells assessed as residual activity at 0.1 uM relative to control
[9] = biological target: Serine/threonine-protein kinase Nek6 (Homo sapiens, UniProt Q9HC98); assay: Inhibition of NEK6 (unknown origin) in presence of [gamma-33P]ATP
A2780 [10] = assay: Antiproliferative activity against human A2780 cells assessed as inhibition of cell growth incubated for 72 hrs by cell-titer glo assay; format: functional, cell-based; conditions: A2780, 72 h; in short: as §1
MDA-MB-231 = assay: Antiproliferative activity against human MDA-MB-231 cells assessed as inhibition of cell growth incubated for 72 hrs by cell-titer glo assay; format: functional, cell-based; conditions: MDA-MB-231, 72 h; in short: as §2
[11] = biological target: Serine/threonine-protein kinase Nek3 (Homo sapiens) (UniProt P51956); assay: Inhibition of N-terminal 6His-tagged recombinant full length human NEK3 expressed in baculovirus infected Sf21 cells assessed as residual activity at 1 uM relative to control
[12] = biological target: Tyrosine-protein kinase JAK1 (Homo sapiens, UniProt P23458); assay: Inhibition of JAK1 (unknown origin) in presence of [gamma-33P]ATP
[13] = biological target: Serine/threonine-protein kinase PAK 3 (Homo sapiens) (UniProt O75914); assay: Inhibition of C-terminal 6His-tagged recombinant human full-length PAK3 expressed in baculovirus infected Sf21 cells assessed as residual activity at 1 uM relative to control
[14] = biological target: Serine/threonine-protein kinase pim-1 (Homo sapiens, UniProt P11309); assay: Inhibition of PIM1 (unknown origin) in presence of [gamma-33P]ATP
SF-268 = assay: Antiproliferative activity against human SF-268 cells assessed as inhibition of cell growth incubated for 72 hrs by cell-titer glo assay; format: functional, cell-based; conditions: SF-268, 72 h
In short: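 Cells from ATCC or ECACC, kept in supplier-recommended medium with 1% penicillin-streptomycin at 37°C, 5% CO₂. Seeded at 10,000–30,000/cm² (adherent) or 100,000/mL (nonadherent) in medium with 10% fetal calf serum. Dosed after 24 h in duplicate with serial dilutions. Viable cells read by CellTiter-Glo 72 h later. IC50 from sigmoidal fit. At least two independent experiments.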

[15] = biological target: Cyclin-dependent kinase 2/cyclin E1 (Homo sapiens, UniProt P24941); assay: Inhibition of CDK2/CycE (unknown origin) in presence of [gamma-33P]ATP; format: protein-complex assay
A2780 [16] = assay: In vivo inhibition of PLK1 in human A2780 cells xenografted in nu/nu mouse assessed as decreased TCTP phosphorylation on Ser46 at 90 to 120 mg/kg, po administered for 6 to 12 hrs by Western blotting analysis; format: functional, organism-based; conditions: dose lower 90.0 mg/kg, dose upper […], time lower 6.0 hrs
TK-10 = assay: Antiproliferative activity against human TK-10 cells assessed as inhibition of cell growth incubated for 72 hrs by cell-titer glo assay; format: functional, cell-based; conditions: TK-10, 72 h
[17] = biological target: Serine/threonine-protein kinase tousled-like 2 (Homo sapiens, UniProt Q86UE8); assay: Inhibition of TLK2 (unknown origin) in presence of [gamma-33P]ATP
Jurkat = assay: Antiproliferative activity against human Jurkat cells assessed as inhibition of cell growth incubated for 72 hrs by cell-titer glo assay; format: functional, cell-based; in short: as §2
[18] = biological target: Tyrosine-protein kinase SYK (Homo sapiens, UniProt P43405); assay: Inhibition of SYK (unknown origin) in presence of [gamma-33P]ATP
[19] = biological target: Calcium/calmodulin-dependent protein kinase type II subunit delta (Homo sapiens) (UniProt Q13557); assay: Inhibition of recombinant full length human CaMKIIdelta assessed as residual activity at 0.1 uM relative to control
[20] = biological target: Eukaryotic elongation factor 2 kinase (Homo sapiens, UniProt O00418); assay: Inhibition of EEF2K (unknown origin) in presence of [gamma-33P]ATP
COLO-678 = assay: Antiproliferative activity against human COLO-678 cells assessed as inhibition of cell growth incubated for 72 hrs by cell-titer glo assay; format: functional, cell-based; conditions: COLO-678, 72 h; in short: as §1

Chain of Serine/threonine-protein kinase pim-1 (P11309 whole entry): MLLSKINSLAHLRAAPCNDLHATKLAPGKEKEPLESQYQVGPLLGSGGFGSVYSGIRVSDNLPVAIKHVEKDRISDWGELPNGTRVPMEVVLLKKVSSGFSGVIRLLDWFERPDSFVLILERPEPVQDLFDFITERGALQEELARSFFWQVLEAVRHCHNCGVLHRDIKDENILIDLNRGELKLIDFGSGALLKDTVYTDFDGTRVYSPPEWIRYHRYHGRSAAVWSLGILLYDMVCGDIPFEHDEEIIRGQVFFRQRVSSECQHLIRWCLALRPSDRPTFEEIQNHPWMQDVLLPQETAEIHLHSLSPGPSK
Chain of Phosphorylase b kinase gamma catalytic chain, liver/testis isoform (Homo sapiens) (P15735 whole entry, the tested form may be a part, canonical isoform): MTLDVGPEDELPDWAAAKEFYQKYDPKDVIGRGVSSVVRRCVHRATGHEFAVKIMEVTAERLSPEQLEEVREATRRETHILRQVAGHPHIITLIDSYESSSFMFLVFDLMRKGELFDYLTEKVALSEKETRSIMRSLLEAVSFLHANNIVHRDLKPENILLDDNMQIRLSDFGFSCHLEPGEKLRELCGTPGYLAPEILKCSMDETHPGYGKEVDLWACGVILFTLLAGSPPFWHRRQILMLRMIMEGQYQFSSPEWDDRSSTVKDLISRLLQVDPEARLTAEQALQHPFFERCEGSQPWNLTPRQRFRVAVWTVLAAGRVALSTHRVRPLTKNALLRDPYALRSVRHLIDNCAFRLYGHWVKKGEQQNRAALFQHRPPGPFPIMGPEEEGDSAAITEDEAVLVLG
Chain of Proto-oncogene tyrosine-protein kinase ROS (P08922 whole entry): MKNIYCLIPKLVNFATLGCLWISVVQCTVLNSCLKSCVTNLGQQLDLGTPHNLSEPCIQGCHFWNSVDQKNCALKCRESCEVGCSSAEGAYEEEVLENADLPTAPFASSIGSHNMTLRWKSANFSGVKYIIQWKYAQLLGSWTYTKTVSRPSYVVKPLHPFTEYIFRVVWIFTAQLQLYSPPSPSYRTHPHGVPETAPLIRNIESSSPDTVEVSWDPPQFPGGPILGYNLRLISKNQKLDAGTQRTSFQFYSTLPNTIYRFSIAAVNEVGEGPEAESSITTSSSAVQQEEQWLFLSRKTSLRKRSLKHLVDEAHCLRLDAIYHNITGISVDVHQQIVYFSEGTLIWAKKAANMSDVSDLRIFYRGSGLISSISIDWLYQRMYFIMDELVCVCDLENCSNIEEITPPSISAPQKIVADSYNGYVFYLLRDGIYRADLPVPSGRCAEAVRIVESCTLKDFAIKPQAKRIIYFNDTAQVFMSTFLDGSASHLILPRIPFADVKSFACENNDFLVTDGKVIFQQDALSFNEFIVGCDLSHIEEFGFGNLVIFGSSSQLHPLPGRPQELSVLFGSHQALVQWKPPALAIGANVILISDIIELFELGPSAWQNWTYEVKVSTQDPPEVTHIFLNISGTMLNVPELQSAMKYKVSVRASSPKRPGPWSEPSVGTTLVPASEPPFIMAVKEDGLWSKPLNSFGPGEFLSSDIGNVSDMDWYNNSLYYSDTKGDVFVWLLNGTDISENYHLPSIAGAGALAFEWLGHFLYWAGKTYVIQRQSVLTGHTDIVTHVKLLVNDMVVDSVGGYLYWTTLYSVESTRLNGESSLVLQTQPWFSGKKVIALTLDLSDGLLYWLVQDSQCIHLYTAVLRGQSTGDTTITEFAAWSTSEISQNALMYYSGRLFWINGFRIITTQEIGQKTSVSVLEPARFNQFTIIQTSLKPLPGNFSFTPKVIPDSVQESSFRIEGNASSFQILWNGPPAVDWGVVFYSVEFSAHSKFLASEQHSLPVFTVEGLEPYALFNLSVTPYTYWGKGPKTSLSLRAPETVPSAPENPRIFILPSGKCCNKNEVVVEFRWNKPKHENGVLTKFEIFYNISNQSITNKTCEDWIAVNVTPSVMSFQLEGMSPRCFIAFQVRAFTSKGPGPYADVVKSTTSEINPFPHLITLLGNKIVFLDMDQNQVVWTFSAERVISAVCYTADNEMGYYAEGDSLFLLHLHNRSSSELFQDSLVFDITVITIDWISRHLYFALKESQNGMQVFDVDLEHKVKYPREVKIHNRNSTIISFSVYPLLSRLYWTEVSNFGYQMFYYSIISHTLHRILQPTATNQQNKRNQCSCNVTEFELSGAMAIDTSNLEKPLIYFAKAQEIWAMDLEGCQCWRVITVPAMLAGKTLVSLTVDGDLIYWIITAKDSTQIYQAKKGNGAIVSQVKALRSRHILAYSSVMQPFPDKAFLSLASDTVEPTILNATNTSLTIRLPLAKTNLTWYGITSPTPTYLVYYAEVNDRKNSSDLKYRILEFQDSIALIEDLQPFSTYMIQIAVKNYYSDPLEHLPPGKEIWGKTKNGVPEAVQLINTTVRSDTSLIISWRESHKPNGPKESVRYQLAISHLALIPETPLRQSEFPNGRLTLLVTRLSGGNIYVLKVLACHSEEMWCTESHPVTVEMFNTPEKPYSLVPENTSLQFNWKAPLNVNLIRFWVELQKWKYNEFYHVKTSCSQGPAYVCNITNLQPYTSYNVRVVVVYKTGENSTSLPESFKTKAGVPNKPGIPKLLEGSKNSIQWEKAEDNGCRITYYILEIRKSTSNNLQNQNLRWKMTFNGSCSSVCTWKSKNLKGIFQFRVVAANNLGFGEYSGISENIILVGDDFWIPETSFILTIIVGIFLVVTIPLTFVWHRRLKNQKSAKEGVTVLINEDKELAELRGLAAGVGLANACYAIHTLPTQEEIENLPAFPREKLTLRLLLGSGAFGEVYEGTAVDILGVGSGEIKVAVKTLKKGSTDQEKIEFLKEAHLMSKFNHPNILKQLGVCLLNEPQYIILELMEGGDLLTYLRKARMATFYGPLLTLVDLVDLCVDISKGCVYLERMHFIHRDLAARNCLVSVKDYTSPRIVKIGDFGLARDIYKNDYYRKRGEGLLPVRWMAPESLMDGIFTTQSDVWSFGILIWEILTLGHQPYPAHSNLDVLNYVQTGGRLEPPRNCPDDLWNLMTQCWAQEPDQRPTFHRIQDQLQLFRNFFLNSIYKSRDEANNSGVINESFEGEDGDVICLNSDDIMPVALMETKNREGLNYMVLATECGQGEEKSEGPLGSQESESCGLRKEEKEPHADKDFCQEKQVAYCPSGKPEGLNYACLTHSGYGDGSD
Chain of Eukaryotic elongation factor 2 kinase (O00418 whole entry): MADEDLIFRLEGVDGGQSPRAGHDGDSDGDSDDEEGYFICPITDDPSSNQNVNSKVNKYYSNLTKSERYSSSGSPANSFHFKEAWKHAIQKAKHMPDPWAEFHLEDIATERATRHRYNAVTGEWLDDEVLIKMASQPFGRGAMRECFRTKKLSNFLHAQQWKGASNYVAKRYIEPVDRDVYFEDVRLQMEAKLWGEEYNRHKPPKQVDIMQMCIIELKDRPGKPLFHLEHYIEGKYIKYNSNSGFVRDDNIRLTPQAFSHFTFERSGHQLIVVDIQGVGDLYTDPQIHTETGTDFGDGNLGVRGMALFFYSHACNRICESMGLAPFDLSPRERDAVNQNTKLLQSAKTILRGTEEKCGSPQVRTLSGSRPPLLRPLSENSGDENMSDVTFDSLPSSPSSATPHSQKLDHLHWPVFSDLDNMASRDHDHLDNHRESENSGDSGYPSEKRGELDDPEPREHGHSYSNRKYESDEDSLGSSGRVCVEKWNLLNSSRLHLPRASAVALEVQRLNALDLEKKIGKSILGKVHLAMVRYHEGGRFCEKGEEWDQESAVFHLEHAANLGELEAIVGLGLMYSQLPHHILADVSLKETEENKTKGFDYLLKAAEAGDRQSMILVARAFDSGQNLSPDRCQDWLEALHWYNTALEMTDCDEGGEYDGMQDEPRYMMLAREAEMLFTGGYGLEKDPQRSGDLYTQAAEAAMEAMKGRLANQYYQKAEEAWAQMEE
Chain of Serine/threonine-protein kinase PAK 3 (Homo sapiens) (O75914 whole entry, looked up): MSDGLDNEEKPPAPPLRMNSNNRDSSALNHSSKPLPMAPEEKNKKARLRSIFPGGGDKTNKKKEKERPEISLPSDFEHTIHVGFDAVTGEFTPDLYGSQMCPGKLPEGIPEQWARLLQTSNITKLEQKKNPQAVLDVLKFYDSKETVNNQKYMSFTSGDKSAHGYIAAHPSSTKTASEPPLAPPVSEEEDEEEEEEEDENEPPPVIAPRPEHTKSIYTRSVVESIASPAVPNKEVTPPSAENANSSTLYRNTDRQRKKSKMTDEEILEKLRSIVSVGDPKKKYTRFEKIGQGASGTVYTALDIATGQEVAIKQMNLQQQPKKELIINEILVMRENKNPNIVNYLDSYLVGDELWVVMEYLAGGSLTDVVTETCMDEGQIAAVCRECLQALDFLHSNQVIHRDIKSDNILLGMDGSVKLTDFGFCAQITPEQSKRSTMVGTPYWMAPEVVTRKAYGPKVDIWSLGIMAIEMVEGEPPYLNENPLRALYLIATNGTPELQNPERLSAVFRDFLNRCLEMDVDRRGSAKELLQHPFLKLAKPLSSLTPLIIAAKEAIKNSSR
Chain of Calcium/calmodulin-dependent protein kinase type II subunit delta (Homo sapiens) (Q13557 whole entry): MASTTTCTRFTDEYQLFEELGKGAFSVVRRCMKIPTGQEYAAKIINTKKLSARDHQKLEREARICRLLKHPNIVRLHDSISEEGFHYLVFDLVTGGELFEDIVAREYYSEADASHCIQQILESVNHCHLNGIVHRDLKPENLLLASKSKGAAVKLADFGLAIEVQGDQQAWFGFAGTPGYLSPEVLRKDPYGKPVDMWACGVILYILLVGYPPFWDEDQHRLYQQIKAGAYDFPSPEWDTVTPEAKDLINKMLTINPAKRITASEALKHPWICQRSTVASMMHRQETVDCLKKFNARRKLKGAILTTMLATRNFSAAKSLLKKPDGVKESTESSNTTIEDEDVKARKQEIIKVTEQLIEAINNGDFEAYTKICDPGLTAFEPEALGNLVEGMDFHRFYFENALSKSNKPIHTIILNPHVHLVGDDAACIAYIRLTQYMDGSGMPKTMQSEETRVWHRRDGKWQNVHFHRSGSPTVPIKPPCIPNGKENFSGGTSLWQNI

Q: Which Activity (A2780 [1]) does the source give for CN1CCN(c2ccc(OC(F)(F)F)c(Nc3ncc4c(n3)-c3c(c(C(N)=O)nn3CCO)CC4)c2)CC1 [ONVANSERTIB] here?
A: Active

Q: What about the IC50 (CAKI-1) of the same compound?
A: 515 nM

Q: And the Activity [2]?
A: 152%

Q: What about the AUC [3] of the same compound?
A: 13.8 µM·h

Q: What about the Tmax [4] of the same compound?
A: 2.7 h

Q: And the IC50 (SK-MEL-2)?
A: 256 nM

Q: What about the IC50 (SU-DHL-6) of the same compound?
A: 50 nM

Q: What about the IC50 (Hs-578T) of the same compound?
A: 251 nM

Q: And the IC50 [5]?
A: 1720 nM

Q: What about the Activity [6] of the same compound?
A: 88%

Q: What about the IC50 [7] of the same compound?
A: > 10 µM

Q: And the IC50 (786-0)?
A: 129 nM

Q: What about the Activity [8] of the same compound?
A: 114%

Q: And the IC50 [9]?
A: > 10 µM

Q: What about the IC50 (A2780 [10]) of the same compound?
A: 40 nM

Q: What about the IC50 (MDA-MB-231) of the same compound?
A: 172 nM

Q: What about the Activity [11] of the same compound?
A: 118%

Q: What about the IC50 [12] of the same compound?
A: > 10 µM

Q: And the Activity [13]?
A: 90%

Q: And the IC50 [14]?
A: > 10 µM

Q: What about the IC50 (SF-268) of the same compound?
A: 90 nM

Q: And the IC50 [15]?
A: > 10 µM

Q: And the inhibition (A2780 [16])?
A: Active

Q: And the IC50 (TK-10)?
A: 1210 nM

Q: And the IC50 [17]?
A: > 10 µM

Q: And the IC50 (Jurkat)?
A: 48 nM

Q: And the IC50 [18]?
A: > 10 µM

Q: And the Activity [19]?
A: 88%

Q: And the IC50 [20]?
A: > 10 µM

Q: What about the IC50 (COLO-678) of the same compound?
A: 354 nM
